Screens as filed in PubChem.
Shown are actives, neighbours in structure and some others; about 6.8% of the full set was active somewhere.
HSF-1 act: increases HSF-1 driven luciferase reporter signal. 300,000 tested, 1.7% active. AID 504408. activation, % at 9 µM. NIH3T3-HGL HSF-1 luciferase reporter, MG132, 8 h; 100% = twice DMSO control signal;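 active = mean replicate activation of at least 50% with a set share of replicates each reaching 50%; inconclusive = only one of those two conditions met; inactive = mean below 50% and too few replicates reaching it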;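 note: 0% = median of the neutral control wells and 100% = twice that signal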
AI-2 QS modul: Vibrio harveyi AI-2 quorum sensing modulation; Vibrio harveyi JMH597 AI-2 luminescence/OD600 ratio, 9 h; stronger effect = lower value; strain lacks LuxN and CqsS sensors; 0 = neutral-control median; activity change, % at 7.5 µM; 300,000 tested, 0.4% active; in the data active = activity change below about -75%, passing the limit was not always enough; inconclusive = no clear call, values can overlap the other calls;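 note: luminescence divided by OD600 gain over 9 h not by final OD600 alone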
HSF1 inhib: HSF1 inhibition; NIH3T3-HGL HSE-luciferase, MG132-induced, luminescence 8 h; stronger effect = lower value; activity change, negative = inhibition, % at 7.5 µM (by protocol); 300,000 tested, 0.77% active;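 active = more than half of replicate wells show activity change below -50%, luminescence cut by over half; inconclusive = some wells, but at most half, below -50%; inactive = no replicate well below -50%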;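 note: luciferase reports HSF-1 transcriptional activity via heat shock element; 0% = median of DMSO wells and -100% = zero luminescence signal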
PHOSPHO1 inh: inhibitors of human PHOSPHO1 phosphatase. recombinant PHOSPHO1, absorbance phosphatase assay. Q8TCT1. AID 1565. inhibition, % at 13.3 µM. 290,000 tested, 1.1% active; in the data active = inhibition above about 60%
Target sequence (Q8TCT1 whole entry, looked up): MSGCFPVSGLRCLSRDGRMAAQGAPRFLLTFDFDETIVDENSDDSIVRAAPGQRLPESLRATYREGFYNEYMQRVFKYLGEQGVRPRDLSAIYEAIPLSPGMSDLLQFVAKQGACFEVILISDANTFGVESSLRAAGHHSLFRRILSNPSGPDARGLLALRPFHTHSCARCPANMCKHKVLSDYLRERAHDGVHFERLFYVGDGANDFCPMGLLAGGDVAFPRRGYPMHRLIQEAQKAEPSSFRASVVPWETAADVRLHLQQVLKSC
ALR H2O2 inh: human ALR oxidase inhibition via reduced H2O2; P55789; purified ALR, DTT oxidation, H2O2 HRP-luminol luminescence; inhibition, % (concentration not given with the values); 290,000 tested, 3.8% active;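 active = mean replicate inhibition above about 79%, with every replicate also reaching it, limit read from the data; inconclusive = only one of the two criteria met; inactive = mean below limit and not every replicate reaching it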
Target sequence (P55789 whole entry, looked up): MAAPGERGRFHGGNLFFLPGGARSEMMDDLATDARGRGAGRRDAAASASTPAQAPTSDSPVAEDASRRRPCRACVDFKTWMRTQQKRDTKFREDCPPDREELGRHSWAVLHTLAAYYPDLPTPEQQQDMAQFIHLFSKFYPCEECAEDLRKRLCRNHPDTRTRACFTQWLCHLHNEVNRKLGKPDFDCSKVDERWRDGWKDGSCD
HCV core dimer: blocks dimerization of HCV core protein. 300,000 tested, 0.33% active. TR-FRET GST/Flag-core106 dimerization, 1536-well. inhibition, % at 5 µM. AID 1899;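 active = inhibition above the mean of all tested compounds plus 3 SD, set per screening campaign, cut at about 45% in these data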
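Material: Tagged HCV core106 pair (GST and Flag) | Amount: GST-core106 13.5 nM, Flag-core106 17 nM | Medium: KF-containing HEPES buffer, pH 7.45, DTT, CHAPS, BSA | Reagent: Eu donor and XL665 acceptor anti-tag antibodies | Schedule: 4 h at 22.5 °C | Technique: Time-resolved FRET, ex 340 nm, em 617 and 671 nm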
* marks the source's active call; other numbers are inactive results; ? = inconclusive; · = no result shown; ! = not confirmed by another sample.

SMILES	HSF-1 act	AI-2 QS modul	HSF1 inhib	PHOSPHO1 inh	ALR H2O2 inh	HCV core dimer
C/C=C/Cn1c(Br)nc2c1c(=O)[nH]c(=O)n2C	12	23	6	10	5	-3
O=C(OCCN1CCOCC1)c1ccc(O)cc1	-12	20	-8	29	-6	2
Cc1ccn(CC(=O)N2CCCC(N3CCN(c4cccc(Cl)c4)CC3)C2)n1 (configuration not stated)	4	24	5	49	99*	-3
CCCCCOC(=O)C1=C(C)NC(=O)NC1c1ccc([N+](=O)[O-])cc1 (configuration not stated)	63*	-15	37	18	·	-8
O=C(CN(CC1CCCO1)C(=O)c1nsc(Cl)c1Cl)NC1CCCC1 (configuration not stated)	13	9	2	53	6	-3
Fc1ccc(NC(=S)Nc2cccc3cnccc23)cc1	38	-2	18	25	36	-2
Cc1ccc(C(=O)N/C(=C\c2cn(S(=O)(=O)N(C)C)c3ccccc23)C(=O)NCCCN2CCOCC2)cc1	2	-10	0	34	-3	1
O=C(NN1C(=O)/C(=C/c2ccc(O)cc2)SC1=S)c1cccc(O)c1	9	28	-2	30	99*	-22
O=c1c(-c2nc3ccccc3s2)cccn1Cc1ccccc1	93*	12	50	36	·	3
O=C(O)c1ccccc1C(=O)Nc1cc(-c2ccccc2)[nH]n1	-13	29	-8	36	40	-6
CCN(CC)CCOc1ccc(/C(=C(/Cl)c2ccccc2)c2ccccc2)cc1	67*!	13	18	25	-19	-16
CC(C)[C@H](NC(=O)N1c2ccccc2NC(=O)[C@@H]1C(C)C)C(=O)N[C@H](Cc1ccccc1)C(=O)O	-1	9	-2	65*	-18	0
CCN(CC)C(=S)SCC(=O)c1ccccc1	45	16	19	38	29	-5
O=C1c2ccccc2C(=O)N1CCCCN(C(=O)c1cc([N+](=O)[O-])cc([N+](=O)[O-])c1)c1ccc(Cl)cc1	25	22	14	-14	-3	27
Cc1ccc(C)c(-c2nnc(NC(=O)CCS(=O)(=O)c3ccccc3)o2)c1	41	5	19	·	0	-1
CC(=O)C1=C(C)NC(SCC(=O)c2ccc(Cl)c(Cl)c2)=C(C#N)C1c1ccco1 (configuration not stated)	17	9	23	76*	-32	-44
CCOC(=O)c1c(CSc2ccc(C)cc2)n(C)c2cc(Br)c(O)c(CN(C)C)c12	36	22	10	22	?	-9
CN(C)c1ccc(NS(=O)(=O)c2cc3c4c(c2)CC(=O)N4CCC3)cc1	-27	21	-34	13	99*	4
O=C1NN(c2cccc(Br)c2)C(=O)/C1=C\c1ccccc1	-2	43	3	48	89*	-3
Cc1[nH]c2ccc(F)cc2c(=O)c1SC(F)(F)C(F)C(F)(F)F (configuration not stated)	0	13	-5	88*	-5	2
CN(C(=O)c1ccncc1)C1CCCCC1	4	21	3	-34	-13	-5
O=c1cc(O)n(-c2ccccc2F)c(=S)[nH]1	-40	7	-26	35	-6	-8
CC(=O)OCC(=O)Nc1ccc([N+](=O)[O-])cc1Cl	-1	23	-8	30	-6	6
CCOC(=O)C(=O)NNc1ccccc1OC	39	12	20	-12	99*	0
CCOC(=O)c1c(C)[nH]c(C(=O)OCC(=O)Nc2cc(C)ccc2OC)c1C	15	14	1	-16	-2	4
SMILES	HSF-1 act	AI-2 QS modul	HSF1 inhib	PHOSPHO1 inh	ALR H2O2 inh	HCV core dimer
Cc1ccccc1C([O-])=Nc1ccc[n+](-c2nc3ccccc3nc2NS(=O)(=O)c2ccccc2)c1	18	4	3	33	89*	12
CCc1ccc(NC2=NCC(c3ccccc3)S2)cc1 (configuration not stated)	56*	-95*	35	53	·	5
Cc1sc(NC(=O)c2ccccc2)c(C#N)c1-c1ccccc1	57*	12	33	-22	-1	2
CN1CCN(Cc2c(O)ccc3cc(Br)ccc23)CC1	134*	15	112	-18	78*	-3
O=C(NCc1ccc(Cl)s1)C1CCC(=O)N(CCc2cccc(F)c2)C1 (configuration not stated)	7	15	-5	22	0	8
Cn1c2ccccc2c(=O)c2cc(C#CC3(O)CCCCC3)ccc21	-87	14	-85*	-7	0	1
Cc1cccn2cc(CNc3ccccc3)nc12	8	-43	-6	-5	98*	3
COC(=O)[C@]1(C)N[C@H](CN(C)C(=O)Nc2ccc(Cl)cc2)[C@@H]2C(=O)N(C)C(=O)[C@@H]21	·	·	·	·	1	·
CC(=O)SC1CC(=O)N(c2ccc(C(C)(C)C)cc2)C1=O (configuration not stated)	-2	-5	1	23	98*	-8
O=C1C=C(c2ccccc2)CC(c2cccs2)C1n1cnc([N+](=O)[O-])c1 (configuration not stated)	31	-6	-4	26	5	47*
Cc1cccc(C(=O)N2CCCC(c3nc(-c4ccc(C)o4)no3)C2)c1 (configuration not stated)	61*	46	42	-4	0	-1
O=C(N/N=C/c1ccccn1)c1ccc(Cl)c(Cl)c1	-17	-9	-16	19	3	0
CCOC(=O)c1c(-c2ccco2)csc1NC(=O)COC(=O)c1cnccn1	17	13	9	·	69	67*
CCOC(=O)c1sc(NC(=O)c2ccc(C)s2)cc1C	69*	22	49	12	-9	30
CCOCCCNC(=O)Cn1cnc2c(cnn2-c2ccc(C)c(C)c2)c1=O	39	11	15	·	-25	5
CCCc1cc(=O)[nH]c(SCC(=O)NN(c2ccccc2)c2ccccc2)n1	25	6	10	16	3	5
Cc1cc(C)nc(NN2C(=O)/C(=C/c3ccc(O)cc3)SC2=S)n1	5	-5	-4	-72	99*	-11
Cc1cc(/C(N)=N/OC(=O)c2ccc(Cl)cc2)no1	64*	-9	32	30	-4	2
O=c1oc(Nc2cccc(F)c2)nc2ccccc12	12	26	13	19	-2	12
O=C(NC(=S)Nc1ccc(-c2ccc(CO)o2)cc1)c1cccs1	31	14	7	9	11	51*
CCn1c(C(C)NC(=O)c2cccs2)n[nH]c1=S (configuration not stated)	-15	15	-1	-31	44	-9
Cc1[nH]n(C2=NCCS2)c(=O)c1N=Nc1ccccc1	34	11	36	-117	92*	1
